The structures appear in SMILES notation. Where only a bound is given, the exact number is not on record here.

Experimental findings from ChEMBL document CHEMBL3580561, “Mitigation of Acetylcholine Esterase Activity in the 1,7-Diazacarbazole Series of Inhibitors of Checkpoint Kinase 1” (J Med Chem, 2015) are described below.

The target in assay [1] is T1, Serine/threonine-protein kinase Chk1 (Homo sapiens, UniProt O14757).
T1 sequence (O14757 whole entry): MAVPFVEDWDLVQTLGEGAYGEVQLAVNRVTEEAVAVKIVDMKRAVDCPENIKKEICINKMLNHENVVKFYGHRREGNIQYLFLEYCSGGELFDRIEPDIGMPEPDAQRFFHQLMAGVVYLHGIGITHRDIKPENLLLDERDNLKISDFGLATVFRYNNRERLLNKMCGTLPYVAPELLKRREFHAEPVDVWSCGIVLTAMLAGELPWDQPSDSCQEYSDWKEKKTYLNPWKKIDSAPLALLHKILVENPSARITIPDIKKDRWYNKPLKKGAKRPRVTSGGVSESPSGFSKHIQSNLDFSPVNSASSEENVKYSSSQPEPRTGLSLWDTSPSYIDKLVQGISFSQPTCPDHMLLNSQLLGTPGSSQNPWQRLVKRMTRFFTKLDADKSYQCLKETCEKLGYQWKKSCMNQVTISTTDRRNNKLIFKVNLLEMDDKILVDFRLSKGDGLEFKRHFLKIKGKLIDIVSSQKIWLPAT
Nature of the assay: Inhibition of human recombinant Chk1 using biotinylated AKT substrate after 30 mins by Alphascreen biochemical assay.

The target of assay [2] is T1, Serine/threonine-protein kinase Chk1. Nature of the assay: Inhibition of CHK1 in human HT29 cells assessed as phosphorylation of histone H3 after 24 hrs by checkpoint abrogation cellular assay. It counts as cell-based, HT-29.
The target in a further assay is Acetylcholinesterase (Homo sapiens, UniProt P22303). Nature of the assay: Inhibition of human acetylcholine esterase by horseradish peroxidase-coupled fluorescence assay. The method in brief: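 Human AChE at 0.006 U/ml, with 0.25 μM acetylcholine chloride, 0.06 U/ml choline oxidase, 0.05 U/ml horseradish peroxidase and 200 μM Amplex Red, in proprietary buffer with test compound. Incubated 30 min at 25 °C. Fluorescence read.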
Acetylcholinesterase, sequence (P22303 whole entry): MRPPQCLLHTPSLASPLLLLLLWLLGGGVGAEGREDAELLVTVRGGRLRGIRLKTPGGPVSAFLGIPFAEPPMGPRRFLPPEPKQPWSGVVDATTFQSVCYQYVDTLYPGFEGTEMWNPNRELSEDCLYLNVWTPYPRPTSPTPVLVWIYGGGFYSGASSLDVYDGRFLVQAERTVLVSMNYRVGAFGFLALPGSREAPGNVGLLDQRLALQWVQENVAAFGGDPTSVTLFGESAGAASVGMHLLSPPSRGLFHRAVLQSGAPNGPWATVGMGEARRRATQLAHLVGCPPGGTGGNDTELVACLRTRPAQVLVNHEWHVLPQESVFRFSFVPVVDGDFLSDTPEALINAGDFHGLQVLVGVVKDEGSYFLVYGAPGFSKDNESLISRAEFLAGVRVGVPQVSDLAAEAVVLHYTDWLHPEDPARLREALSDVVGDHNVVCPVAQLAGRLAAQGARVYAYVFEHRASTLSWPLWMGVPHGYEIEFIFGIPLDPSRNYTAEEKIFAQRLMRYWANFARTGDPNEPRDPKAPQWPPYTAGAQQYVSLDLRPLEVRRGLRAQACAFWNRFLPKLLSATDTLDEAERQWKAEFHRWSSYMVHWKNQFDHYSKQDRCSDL

On to `c1nnc(-c2cc3c(cn2)[nH]c2ncc(-c4ccc(CN5CCCCC5)cc4)cc23)o1`, for which the half-maximal inhibitory concentration (IC50) turned out to be 0.95 nM in assay [1] and 450 nM on Acetylcholinesterase. Moreover, in assay [2], the concentration giving a half-maximal response (EC50) was 103 nM.
`CN1CCN(c2ccc(-c3cnc4[nH]c5cnc(C#N)cc5c4c3)cc2)CC1` registered an IC50 against Acetylcholinesterase of 18 nM.
On to `CC(C)(c1ccc(-c2cnc3[nH]c4cnc(C#N)cc4c3c2)cc1)N1CCCCC1`, for which the IC50 came out at 10.2 nM in assay [1] and 507 nM at Acetylcholinesterase. Further, the EC50 in assay [2] stood at 228 nM.
Turning to `Oc1cc2c(cn1)[nH]c1ncc(-c3ccc(CN4CCCCC4)cc3)cc12`, in assay [1], the concentration for half-maximal inhibition (IC50) turned out to be 863 nM.
With `N#Cc1cc2c(cn1)[nH]c1ncc(-c3ncc[nH]3)cc12`, the half-maximal inhibitory concentration (IC50) in assay [1] was determined as 14.7 nM. Also, in assay [2], the 50% effective concentration (EC50) was over 5000 nM.
The corresponding values for `Cn1ccc(-c2cnc3[nH]c4cnc(C#N)cc4c3c2)n1` are 33.8 nM and 2500 nM.
Take `CC(=O)Nc1cccc(-c2cnc3[nH]c4cnc(C#N)cc4c3c2)c1`: the IC50 in assay [1] worked out at 13.5 nM. For the same molecule, in assay [2], the EC50 was found to be 425 nM.
Regarding `N#Cc1cc2c(cn1)[nH]c1ncc(-c3ccoc3)cc12`, the IC50 in assay [1] amounted to 16.6 nM. Besides, the 50% effective concentration (EC50) in assay [2] was found to be 180 nM.
On to `Cn1cc(-c2cc3c(cn2)[nH]c2ncc(-c4ccc(CN5CCCCC5)cc4)cc23)cn1`, for which the IC50 in assay [1] was found to be 0.31 nM; on Acetylcholinesterase, 874 nM. Further, the EC50 in assay [2] came to 9 nM.
For the molecule `N#Cc1cc2c(cn1)[nH]c1ncc(-c3cccc(CO)c3)cc12`, the 50% inhibitory concentration (IC50) in assay [1] turned out to be 27.1 nM. In addition, in assay [2], the EC50 is over 5000 nM.
As for `C[C@@H]1CCC[C@H](C)N1Cc1ccc(-c2cnc3[nH]c4cnc(C#N)cc4c3c2)cc1`, the half-maximal inhibitory concentration (IC50) in assay [1] came to 2.1 nM; against Acetylcholinesterase, 135 nM. The concentration giving a half-maximal response (EC50) in assay [2] was 99.1 nM.
For `N#Cc1cc2c(cn1)[nH]c1ncc(-c3ccc(CN4CCC(C#N)CC4)cc3)cc12`, in that order: 11.6 nM, 2690 nM and 339 nM.
Take `N#Cc1cc2c(cn1)[nH]c1ncc(-c3ccccn3)cc12`: the half-maximal inhibitory concentration (IC50) in assay [1] was 127 nM. The EC50 in assay [2] is over 5000 nM.
As for `N#Cc1cc2c(cn1)[nH]c1ncc(-c3ccc(CO)cc3)cc12`, the IC50 in assay [1] worked out at 11.4 nM. Further, the EC50 in assay [2] was 938 nM.
On to `N#Cc1cc2c(cn1)[nH]c1ncc(-c3ccc(N4CCOCC4)cc3)cc12`, for which the 50% inhibitory concentration (IC50) in assay [1] was 78.7 nM. In assay [2], the EC50 stood at 219 nM.
As to `NC(=O)c1cc2c(cn1)[nH]c1ncc(-c3ccc(CN4CCCCC4)cc3)cc12`, the 50% inhibitory concentration (IC50) in assay [1] is 4.3 nM; against Acetylcholinesterase, 217 nM. In assay [2], the EC50 worked out at 292 nM.
For the molecule `CCN1CCc2sc(-c3cnc4[nH]c5cnc(C#N)cc5c4c3)cc2C1`, the half-maximal inhibitory concentration (IC50) in assay [1] is 0.78 nM; against Acetylcholinesterase, 259 nM. Also, in assay [2], the EC50 is 50.9 nM.
Regarding `N#Cc1cc2c(cn1)[nH]c1ncccc12`, the half-maximal inhibitory concentration (IC50) in assay [1] was 414 nM.
Regarding `c1cc(-c2cc3c(cn2)[nH]c2ncc(-c4ccc(CN5CCCCC5)cc4)cc23)ccn1`, the IC50 was 9.1 nM in assay [1] and 777 nM against Acetylcholinesterase. In assay [2], the EC50 was determined as 1570 nM.
With `N#Cc1cc2c(cn1)[nH]c1ncc(-c3ccc(CN4CCC(F)CC4)cc3)cc12`, the IC50 was determined as 5 nM in assay [1] and 890 nM against Acetylcholinesterase. For the same molecule, the EC50 in assay [2] stood at 95.8 nM.
Regarding `N#Cc1cc2c(cn1)[nH]c1ncc(-c3ccc(CN4CCOCC4)cc3)cc12`, the IC50 worked out at 13.9 nM in assay [1] and 13300 nM against Acetylcholinesterase. Moreover, the EC50 in assay [2] was 216 nM.
As to `CN1CCN(c2cccc(-c3cnc4[nH]c5cnc(C#N)cc5c4c3)c2)CC1`, the half-maximal inhibitory concentration (IC50) in assay [1] was determined as 1.9 nM; at Acetylcholinesterase, 4770 nM. Moreover, the EC50 in assay [2] worked out at 133 nM.
As for `CCNc1cnc2[nH]c3cnc(C#N)cc3c2c1`, in assay [1], the concentration for half-maximal inhibition (IC50) worked out at 56.6 nM. Also, the concentration for a half-maximal effect (EC50) in assay [2] is 1790 nM.
As for `N#Cc1cc2c(cn1)[nH]c1ncc(O)cc12`, the IC50 in assay [1] was found to be 38.1 nM. For the same molecule, in assay [2], the EC50 was over 5000 nM.
In the case of `COc1cc2c(cn1)[nH]c1ncc(-c3ccc(CN4CCCCC4)cc3)cc12`, the IC50 in assay [1] came out at 19.8 nM. In addition, the EC50 in assay [2] came out at 986 nM.
Turning to `c1ncc(-c2cc3c(cn2)[nH]c2ncc(-c4ccc(CN5CCCCC5)cc4)cc23)o1`, the results for the half-maximal inhibitory concentration (IC50) (in assay [1]; on Acetylcholinesterase) were 0.46 nM and 323 nM, respectively. The EC50 in assay [2] was determined as 23.9 nM.
With `c1cc(-c2cc3c(cn2)[nH]c2ncc(-c4ccc(CN5CCCCC5)cc4)cc23)cnn1`, the IC50 in assay [1] turned out to be 2.9 nM; on Acetylcholinesterase, 1040 nM. Further, in assay [2], the concentration giving a half-maximal response (EC50) amounted to 656 nM.
In the case of `N#Cc1cc2c(cn1)[nH]c1ncc(-c3ccc(CN4CCC(O)CC4)cc3)cc12`, the IC50 is 1.8 nM in assay [1] and 378 nM at Acetylcholinesterase. In addition, in assay [2], the half-maximal effective concentration (EC50) was found to be 144 nM.
For the molecule `c1cc(-c2cnc3[nH]c4cnc(-c5cnoc5)cc4c3c2)ccc1CN1CCCCC1`, the IC50 in assay [1] stood at 1.1 nM; at Acetylcholinesterase it was 659 nM. Besides, the 50% effective concentration (EC50) in assay [2] stood at 145 nM.
Regarding `N#Cc1cc2c(cn1)[nH]c1ncc(-c3ccccc3O)cc12`, in assay [1], the IC50 came out at 41.7 nM. Also, in assay [2], the half-maximal effective concentration (EC50) is over 5000 nM.
Regarding `N#Cc1cc2c(cn1)[nH]c1ncc(Br)cc12`, in assay [1], the IC50 stood at 140 nM.
With `c1ncc(-c2cc3c(cn2)[nH]c2ncc(-c4ccc(CN5CCCCC5)cc4)cc23)s1`, the IC50 was 1.3 nM in assay [1] and 496 nM at Acetylcholinesterase. In assay [2], the EC50 amounted to 62.7 nM.
Consider `CCNC(=O)c1cc2c(cn1)[nH]c1ncc(-c3ccc(CN4CCCCC4)cc3)cc12`, for which, in assay [1], the IC50 is 102 nM. For the same molecule, the EC50 in assay [2] worked out at 2230 nM.
In the case of `C[C@@H]1C[C@H](C)CN(Cc2ccc(-c3cnc4[nH]c5cnc(C#N)cc5c4c3)cc2)C1`, the concentration for half-maximal inhibition (IC50) was found to be 4.2 nM in assay [1] and 4100 nM against Acetylcholinesterase. Also, in assay [2], the concentration for a half-maximal effect (EC50) is 209 nM.
In the case of `c1cncc(-c2cc3c(cn2)[nH]c2ncc(-c4ccc(CN5CCCCC5)cc4)cc23)c1`, the 50% inhibitory concentration (IC50) in assay [1] turned out to be 0.95 nM; against Acetylcholinesterase, 493 nM. Moreover, the concentration for a half-maximal effect (EC50) in assay [2] is 75.1 nM.
`c1ncc(-c2cc3c(cn2)[nH]c2ncc(-c4ccc(CN5CCCCC5)cc4)cc23)cn1`: the 50% inhibitory concentration (IC50) came to 5.1 nM in assay [1] and 266 nM against Acetylcholinesterase. Besides, in assay [2], the half-maximal effective concentration (EC50) came to 163 nM.
On to `N#Cc1cc2c(cn1)[nH]c1ncc(-c3cccs3)cc12`, for which the 50% inhibitory concentration (IC50) in assay [1] stood at 20.2 nM. The 50% effective concentration (EC50) in assay [2] turned out to be 478 nM.
With `N#Cc1cc2c(cn1)[nH]c1ncc(-c3nc(CN4CCCCC4)cs3)cc12`, the IC50 in assay [1] was 13.6 nM; on Acetylcholinesterase, 18 nM. In assay [2], the half-maximal effective concentration (EC50) was 658 nM.
As for `CC1(C)CCN(Cc2ccc(-c3cnc4[nH]c5cnc(C#N)cc5c4c3)cc2)CC1`, the IC50 in assay [1] was found to be 4.4 nM; against Acetylcholinesterase, 11 nM. Moreover, the EC50 in assay [2] stood at 172 nM.
On to `N#Cc1cc2c(cn1)[nH]c1ncc(-c3ccc(CN4CCCCC4)nc3)cc12`, for which the IC50 turned out to be 5.3 nM in assay [1] and 187 nM against Acetylcholinesterase. Further, the 50% effective concentration (EC50) in assay [2] stood at 540 nM.
Consider `N#Cc1cc2c(cn1)[nH]c1ncc(-c3cccnc3)cc12`, for which the IC50 in assay [1] is 76.5 nM. Moreover, the concentration for a half-maximal effect (EC50) in assay [2] was over 5000 nM.
For `OCc1cc2c(cn1)[nH]c1ncc(-c3ccc(CN4CCCCC4)cc3)cc12`, in that order: 18.3 nM and 447 nM.
Regarding `CC1(C)CCCN(Cc2ccc(-c3cnc4[nH]c5cnc(C#N)cc5c4c3)cc2)C1`, the IC50 in assay [1] was determined as 9.4 nM; on Acetylcholinesterase, 3330 nM. In assay [2], the concentration giving a half-maximal response (EC50) came to 128 nM.
`N#Cc1cc2c(cn1)[nH]c1ncc(-c3ccncc3)cc12`: the half-inhibitory concentration (IC50) in assay [1] was 42.7 nM. Further, the EC50 in assay [2] is over 5000 nM.
With `c1cc2c(cn1)[nH]c1ncc(-c3ccc(CN4CCCCC4)cc3)cc12`, in assay [1], the half-maximal inhibitory concentration (IC50) amounted to 18.6 nM. Further, in assay [2], the EC50 was 1920 nM.
